Assay outcomes as filed in PubChem BioAssay.
In the library only some 2.2% were active in any assay of this set; here they are far more common.
NF-kB expr up = activators of NF-kB expression in neurons, primary screen, cell-based, HTS | human neuronal cells, NF-kB reporter expression; active compounds read high | fold change at 12.5 µM | actives 1.6% (n = 190,000); in the data active means fold change above about 3.3
C8 TRAIL sens = viability loss with TRAIL in NB7+C8 cells, primary screen, TRAIL sensitizer project, cell-based, ATPlite luminescence; inhibition (viability loss, TRAIL sensitization), % at 10 µM; actives 1% (n = 360,000); AID 624354, 2012;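 active means compounds causing at least 50% loss of cell viability in the single-dose screen, relative to plate controls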
PPC-1+TRAIL kill = compounds killing PPC-1 cancer cells with TRAIL present, primary screen, TRAIL potentiator project, ATPLite luminescence, uHTS; AID 1443, 2008; actives 0.41% (n = 220,000); cell killing (% activity), % at 4 µM or 5 µM; PPC-1 cells + TRAIL, ATPLite viability luminescence;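 active means cell killing above 50% in the first pass at 4 µM, then a duplicate retest at 5 µM averaging 50% or more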;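 further: plate controls were cells with TRAIL plus DMSO for no effect and medium-only wells lacking cells for full effect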
FLuc act counter = FLuc activators, initial screening, artefact control for FLuc-dependent activation tests, biochemical, ATPlite luminescence; Luciferin 4-monooxygenase (Photinus pyralis), P08659; ATPlite luciferase biochemical, 10 min; 0 = ATP-free wells, 1 = DMSO control; activation factor at 10 µM; 200,000 tested, under 10 active; AID 1027, 2008;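 active means luciferase activation factor, scaled between plate controls, of at least 2 with compound at 10 µM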
Target sequence (P08659 whole entry, looked up): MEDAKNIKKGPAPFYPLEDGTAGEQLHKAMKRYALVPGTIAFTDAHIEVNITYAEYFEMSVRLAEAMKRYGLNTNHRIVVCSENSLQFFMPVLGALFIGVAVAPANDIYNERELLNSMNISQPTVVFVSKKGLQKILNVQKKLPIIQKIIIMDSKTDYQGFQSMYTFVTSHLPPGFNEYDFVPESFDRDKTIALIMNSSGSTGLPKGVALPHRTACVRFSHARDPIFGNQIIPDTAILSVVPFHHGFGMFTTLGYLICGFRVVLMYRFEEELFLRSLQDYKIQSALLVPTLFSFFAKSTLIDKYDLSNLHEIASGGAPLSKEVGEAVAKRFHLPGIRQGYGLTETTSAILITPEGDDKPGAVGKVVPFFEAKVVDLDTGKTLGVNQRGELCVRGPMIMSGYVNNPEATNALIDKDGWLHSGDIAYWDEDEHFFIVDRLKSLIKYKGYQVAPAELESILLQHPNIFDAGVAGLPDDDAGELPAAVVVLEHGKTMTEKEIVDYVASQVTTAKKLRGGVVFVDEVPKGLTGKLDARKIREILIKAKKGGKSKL
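Material: Luciferase/luciferin reagent mix | Doses: Test compounds dosed from 2 mM stocks in 100% DMSO | Timing: 10 min incubation after luciferase reagent addition, room temperature | Measured by: Luminescence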
APP 5'UTR act = activators of APP 5'UTR luciferase reporter, primary screen, SH-SY5Y cells | SH-SY5Y APP 5'UTR luciferase reporter, luminescence; zero percent = DMSO vehicle wells | activation, % at 2 µM | actives 1% (n = 190,000);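 active means activation above a set limit, based on mean plus 3 SD of controls, cut at about 140% in these data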
FLuc inh counter = firefly luciferase enzyme inhibitors, primary screen, artefact control for luciferase-based inhibitor screens, biochemical, luminescence, ATPLite | Luciferin 4-monooxygenase (Photinus pyralis), P08659 | 10 min | inhibition, % at 10 µM | actives 1.5% (n = 200,000);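 active means inhibition above about 50% when tested at 10 µM, limit read from the data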
* marks the source's active call; other numbers are inactive results; x = no result shown.

SMILES	NF-kB expr up	C8 TRAIL sens	PPC-1+TRAIL kill	FLuc act counter	APP 5'UTR act	FLuc inh counter
Cc1ccc(NC(=O)C2CCN(c3cnccn3)CC2)cc1	1.2	-4.6	-2.6	0.1	1.5	85.2*
O=C1NC(c2ccccc2Cl)=N/C1=C/c1ccco1	x	4.5	0.4	x	x	x
O=C(NCc1ccccc1Cl)c1csc([C@@H]2C[C@H](O)[C@@H](CO)O2)n1	x	-6.9	x	x	x	x
Cc1nn(Cc2ccccc2)c(Cl)c1/C=C/C(=O)OCC(=O)N1CCCC1=O	7.01*	27.9	-8.2	1	22.0	-4.8
CCOC(=O)CSc1nnc(NC(=O)c2ccc3c(c2)OCO3)s1	x	69.7*	x	x	x	x
CCCCOCCCNC(=O)C[C@@H]1C[C@@]2(C(=O)OCC)CCC=C2N(Cc2cccc3ccccc23)C1=O	x	-1.5	x	x	x	x
C=C1CC(COc2ccc3c(C)c(Cl)c(=O)oc3c2)(c2ccccc2)OC1=O (stereo not given)	x	90.4*	x	x	x	x
Cc1nn(-c2ccccc2)c(Cl)c1CN(C(=O)CCl)c1cccc2ccccc12	0.17	96.9*	-2.9	1.1	-5.0	-6.5
O=C(NCc1ccccc1)c1noc2c1CCCC2	1.41	3.5	16.3	1	0.0	1.4
COC1=C(Br)C(=O)c2nc(C)ccc2C1=O	x	0.2	x	x	x	x
COc1ccc(/C=N/Nc2cc(OC)ncn2)cc1	6.78*	60.8*	44.7	0.2	202.7*	82.7*
Cc1nc2cc(-c3ccc(F)cc3)[nH]n2c(=O)c1C	x	21.1	x	x	x	x
Cn1cc([N+](=O)[O-])c(C(=O)Nc2ccc(C3CCCCC3)cc2)n1	3.74*	60.9*	46.0	0.9	26.6	13.9
CC(C)(C)c1cc(NC(=O)C2(C)CCN2C(=O)C2(c3ccccc3)CCCC2)no1 (stereo not given)	x	6.7	x	x	x	x
COc1cc(CN2C[C@@H](CO)O[C@@H](n3cnc4c(NCC(C)C)ncnc43)C2)cc(OC)c1OC	x	-6.3	x	x	x	x
COc1cc(/C=N/NC(=O)c2ccncc2)cc(OC)c1OC	x	-5.7	x	x	x	x
O=C(Oc1ccc2ccccc2c1)c1ccco1	1.22	-1.5	12.5	0.9	-18.6	9.5
COc1ccccc1NC1=C(N2CCCCC2)C(=O)c2ccccc2C1=O	1.18	50.0	71.7*	1	10.8	-0.2
Cc1ccc(S(=O)(=O)/C=C2\OCc3ccccc32)cc1	x	14.5	x	x	x	x
Cc1cc(SCC(=O)Nc2cccc(S(=O)(=O)NC3=NCCCCC3)c2)c(C)cc1Br	3.39*	-6.4	10.7	1.1	13.5	-7.1
COc1cccc(N/C=C/C(=O)c2ccc(Cl)cc2)c1	6.43*	53.4*	52.8*	0.2	198.1*	83.2*
CCc1ccc(NC(=O)c2noc3c2CCC3)cc1	3.4*	27.6	4.0	0.4	143.8*	63.8*
COc1ccc(/C(N)=N/OC(=O)CCC2CCCC2)cc1OC	x	-1.6	x	x	x	x
CCN(CC)S(=O)(=O)c1ccc(N/N=C/c2ccc(O)cc2O)nc1	1.27	17.9	52.5*	1	-80.9	-0.5
COC(=O)N/N=C/c1cc(C)n(-c2ccc(Br)cc2)c1C	x	3.1	7.2	x	x	x
SMILES	NF-kB expr up	C8 TRAIL sens	PPC-1+TRAIL kill	FLuc act counter	APP 5'UTR act	FLuc inh counter
CC1(Cc2ccc(OC(F)(F)F)cc2)C(=O)Nc2ccc(S(=O)(=O)NC3CCCCC3)cc21 (stereo not given)	x	63.7*	x	x	x	x
O=C(CSc1nnc(NC(=O)c2c(F)cccc2F)s1)Nc1ccc(F)cc1	1.44	4.5	x	0.9	8.5	13.1
Cc1ccc(C(=O)NNC(=S)Nc2cccc3ccccc23)s1	2.35	7.2	28.7	0.4	150.2*	57.5*
CN1CCN(c2ncnc3c2ncn3[C@H]2CN(C)C[C@@H](CO)O2)CC1	x	-2.1	x	x	x	x
O=C(NN=Cc1ccccc1O)c1cccc([N+](=O)[O-])c1	x	10.1	x	x	x	x
COc1ccc(-c2nc(-c3ccncc3)no2)cc1	x	-0.6	x	x	x	x
CCn1ccc(C(=O)Oc2ccc(Cl)cc2)n1	1.21	-1.3	-2.5	0.5	-0.4	53.5*
O=C(Nc1ccc(-c2nc3ccccc3o2)cc1)C1CCCO1 (stereo not given)	4.24*	59.4*	-33.2	0.2	233.1*	78.0*
CCN1CCc2nc(NC(=O)c3ccccc3)sc2C1	0.4	49.5*	49.3	0.5	116.1	45.8
Cc1ccc(CNC(=O)c2nn(C)c(C)c2[N+](=O)[O-])cc1	1.09	-5.2	11.7	1.1	4.5	-7.4
C=CCn1c(COc2ccccc2)nnc1SC(C)C(=O)N/N=C/c1cc(Cl)ccc1O (stereo not given)	3.51*	4.3	15.2	1	-3.6	-3.7
O=C(N/N=C/c1ccccc1Cl)c1n[nH]c2c1CCCC2	0.96	40.9	42.2	0.6	131.3	37.8
Fc1ccc2nc(Nc3ccccc3)sc2c1	3.68*	12.5	26.0	1	66.5	4.1
O=C1c2ccc(Cl)cc2S(=O)(=O)c2cccc(C(=O)N3CCC(Cc4ccccc4)CC3)c21	x	92.5*	x	x	x	x
COc1ccc(C2=Nn3c(nnc3-c3ccco3)SC2)cc1	4.82*	12.1	14.7	1	-10.6	-2.1
OC1C2COC(O2)C2OC(c3ccccc3)OC12 (stereo not given)	x	6.2	x	x	x	x
c1ccc(-c2nc3c(ccc4ccccc43)[nH]2)nc1	3.72*	29.1	19.5	0.6	111.0	40.7
CC(/C=N/NC(=O)Cc1cccs1)=C\c1ccco1	1.61	-1.4	-11.6	1.1	-2.2	-6.0
CCn1cc(C(=O)NCC(OC)OC)c(=O)c2cc(S(=O)(=O)N3CCC(C)CC3)ccc21	x	65.2*	x	x	x	x
CCC(=NCc1ccccc1)c1c(C(F)(F)F)[nH]n(-c2nc3ccccc3s2)c1=O	0.66	4.8	21.4	0.9	8.0	8.5
CC(O)(c1cccnc1)c1nc(-c2ccc(F)c(Cl)c2)cs1 (stereo not given)	x	-1.8	x	x	x	x
CC(C)C[C@@H]1Cc2[nH]c(=S)[nH]c(=O)c2[C@H](CCc2ccccc2)O1	x	-3.2	x	x	x	x
CC(=O)N1CCc2cc(S(=O)(=O)C(C)CC(=O)NCc3ccco3)ccc21 (stereo not given)	x	-4.8	x	x	x	x
COc1ccc(Oc2c(Cl)cnn(-c3ccc(C)cc3)c2=O)cc1	1.1	60.8*	15.8	1.1	-12.9	-6.4
COC1=C(N)C(=O)c2nc(C)ccc2C1=O	x	91.0*	x	x	x	x
C/C(=N\NC(=O)c1ccc2c(c1)OCO2)c1ccco1	2.84	52.0*	36.6	0.2	60.3	81.9*
CC(=C/c1ccco1)/C=N/N1CCN(c2ccccc2)CC1	3.85*	6.4	17.5	0.9	65.7	11.8
Cc1cccc(-c2cnc(C(O)c3ccc(-c4ccccc4)cc3)[nH]2)c1 (stereo not given)	x	7.6	x	x	x	x
O=C(Nc1ccc2nc(-c3ccco3)[nH]c2c1)c1ccco1	0.92	46.5	39.0	0.2	15.6	80.2*
